Cl transport mod = KCC2 (human) Cl- transport modulation. B-score of Tl+ flux slope (higher = more flux/activation; lower = inhibition) at 10 µM. KCC2 cells, thallium flux FluoZin-2 fluorescence. Q9H2X9. 2.2% of 190,000 active;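 active means thallium flux slope and its plate-corrected score both differing from the plate sample mean at a set confidence after two filtering rounds, in either direction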;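 further: slope of fluorescence scaled to starting intensity during 10 to 20 s after thallium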
p47phox inh = p47phox (human) inhibition. P14598. p47phox/p22phox peptide binding, fluorescence polarization, 2 h. inhibition, % at 24.7 µM. 0.53% of 220,000 active. AID 1274;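 active means inhibition above about 30%, limit read from the data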;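 further: 0% = p47phox with labelled peptide and 100% = labelled peptide alone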
14-3-3 Bad PPI = disrupts binding of bovine 14-3-3 zeta to phospho-Bad peptide | TR-FRET 14-3-3zeta/Dy647-pBad peptide displacement, 1 h | inhibition, % at 21.7 µM | 0.71% of 220,000 active | AID 781;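 active means inhibition above about 70%, limit read from the data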;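 further: 0% = full 14-3-3 plus peptide FRET controls and 100% = background without 14-3-3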
RBBP9 inhibitor = blocks human serine hydrolase RBBP9; O75884; recombinant RBBP9, FP-Rh probe fluorescence polarization; AID 1515; inhibition, % at 7.94 µM; 0.2% of 220,000 active;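 active means inhibition above the campaign mean of all tested compounds plus 3 SD, cut at about 14% in these data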;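 further: plate controls were DMSO wells with RBBP9 for no effect and wells lacking RBBP9 protein for full effect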
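System: RBBP9 protein | Quantity: 2.5 µM RBBP9 dispensing solution, before mixing | Reagent: FP-Rh probe, 375 nM dispensing solution | Timing: Enzyme-compound preincubation 30 min, then probe labeling 45 min, 25 °C | Measured by: Fluorescence polarization | Read-out: % inhibition | Replication: One well per compound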
ROMK primary = modulates human ROMK potassium channel activity | 2% of 130,000 active | Tet-inducible ROMK, thallium flux fluorescence; actives lie on both sides | P48048 | AID 1918 | B-score at 10 µM;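 active means signal ratio slope over the read window, or its plate-corrected B-score, at least 3 SD from the plate mean, either direction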;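 further: B-score of the F/F0 ratio slope over 7 to 12 s after thallium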
WT yeast gro inh = growth inhibition of WT yeast, mitochondrial fusion screen | inhibition, % at 10 µM | AID 1362 | 2.1% of 190,000 active | mitochondrial fusion phenotypic screen, WT strain; in the data active means inhibition above about 58%; tested in S. cerevisiae
Numbers without * were called inactive; / = not tested or not shown; + = active, no number. An excerpt weighted towards active compounds, which were near 5.8% of everything screened.

SMILES	Cl transport mod	p47phox inh	14-3-3 Bad PPI	RBBP9 inhibitor	ROMK primary	WT yeast gro inh
CCNc1ccc(C(=O)NN=C2CCCC2)cc1[N+](=O)[O-]	0.024	-5	-5	-7	-1	8
Cc1cc(C)nc(SCCC(=O)Nc2ccccc2)n1	-0.044	88*	6	-7	/	-42
COc1ccc(OC)c(S(=O)(=O)NCc2ccccc2)c1	0.06	-13	-9	1	/	36
CC(=O)c1sc(NC(=O)c2ccccc2)nc1-c1ccccc1	-0.96	-10	-8	0	0.55	22
Cc1ccc(Cl)cc1N1CCN(Cc2nnnn2C2CCCCC2)CC1	/	-12	-3	-4	-0.84	74*
COC(=O)c1c(NC(=O)c2nc3ccccc3s2)sc2c1CC(C)(C)NC2(C)C	-0.055	-76	-11	-4	/	83*
Nc1nc(CSc2ccccc2)nc(N2CCCCC2)n1	-0.33	-3	-11	-3	-2	12
CC1CC(C)CN(CC(C)(C)NS(=O)(=O)c2ccccc2)C1 (centres undefined)	0.08	4	77*	-3	/	11
O=C(COc1ccc(-c2nnc(N3CCCCC3)c3ccccc23)cc1)N1CCCCC1	-2.1	-3	5	1	-3.2*	2
Cc1cc2nc(C3CCCN(C(=O)NCc4ccccc4)C3)[nH]c2cc1C (centres undefined)	-0.96	-9	76*	-11	/	3
Cc1cccc(CC(=O)N2CCC(N3CCC(C(=O)N4CCOCC4)CC3)CC2)c1	1.4	-38	-2	-6	0.66	9
Cn1c(CNC(=O)c2ccco2)nnc1SCC(=O)Nc1c(F)cc(F)cc1Br	0.69	0	-6	9	-0.23	-9
CCN1C/C(=C\c2cccc([N+](=O)[O-])c2)C(=O)/C(=C/c2cccc([N+](=O)[O-])c2)C1	-0.18	-2	-19	-7	-0.67	65*
Cc1ccc(CNC(=O)COC(=O)CCCOc2ccc(Cl)cc2Cl)cc1	0.34	72*	-6	-4	0.71	-2
CC(C)COC(=O)c1ccccc1N1C(=O)C2C3CCC(C3)C2C1=O (centres undefined)	-0.012	-8	-4	-9	/	-8
O=c1cc(-c2ccc(C3CCCCC3)cc2)[nH][nH]1	-0.28	-7	-21	-7	0.37	69*
O=C(Nc1nc(-c2cccs2)cs1)c1cc2ccccc2oc1=O	-0.021	-4	3	-2	1.6*	-6
Cc1nc(N2CCCCC2)c2c(-c3cccs3)csc2n1	0.032	-10	-1	-4	-0.51	69*
CCN(CC(=O)NCc1cccs1)S(=O)(=O)c1cccc(C(C)=O)c1	/	-2	4	-5	/	12
Cc1c(C)n(CC(O)CN2CCOCC2)c2ccccc12 (centres undefined)	1.3	66*	12	-8	/	1
Cc1ccc(CNc2oc(C)nc2C#N)cc1	0.03	-2	89*	-8	/	-9
C/C(CC(=O)Nc1ccc(Cl)cn1)=N\NC(=O)Cc1cccs1	0.0064	-13	-4	3	/	/
On1onc2c3cc(-c4ccccc4)nc3ccc21	-0.63	1	3	13	/	81*
COc1cc(Sc2ccc(C)cc2)c(OC)cc1N	-0.3	2	76*	8	-0.82	5
O=C(/C=C/c1ccc(S(=O)(=O)N2CCOCC2)cc1)NCc1ccccc1Cl	-0.98	-3	-5	-2	/	-15
SMILES	Cl transport mod	p47phox inh	14-3-3 Bad PPI	RBBP9 inhibitor	ROMK primary	WT yeast gro inh
O=C(O)c1ccc(Cl)c2c1C1C=CCC1C(c1ccccn1)N2 (centres undefined)	-0.19	40*	21	-3	/	14
O=C(Nc1ccc2oc(=O)ccc2c1)c1cccnc1Cl	1.1	-2	-4	-8	/	29
Cc1cc2nc(C3CCCN(C(=S)Nc4ccccc4C)C3)[nH]c2cc1C (centres undefined)	/	-10	-17	4	/	-2
O=C(Nc1ccc(F)cc1)/C(=C1/CCCCCN1)[N+](=O)[O-]	0.72	-20	-5	-2	/	/
O=C(Nc1nc(-c2ccccn2)cs1)c1cc2ccccc2o1	-0.011	-24	-9	-2	1	9
CCC(=O)c1c[nH]c(C(=O)NCc2ccco2)c1	/	-6	-13	-7	/	0
CCOc1ccc(N/C=C/C(=O)c2ccc(C)cc2)c([N+](=O)[O-])c1	/	37*	-2	-3	/	3
CN1CCN(CCCNC(=O)c2ccc(CSCc3cccc(Cl)c3)o2)CC1	/	-6	1	-5	-0.91	-17
O=C(CN1CCN(c2ccccc2O)CC1)Nc1cccnc1Cl	-0.55	-9	-5	-7	-0.26	9
O=[N+]([O-])c1ccc(-c2nc(-c3cccs3)c(-c3cccs3)[nH]2)cc1	1.6	-49	3	-19	/	82*
O=C(Nc1cc(Cl)cc(Cl)c1)C(NCCO)c1ccccc1 (centres undefined)	1.1	3	80*	-6	/	-2
C=CCn1c(SCC(=O)Nc2ccc3c(c2)OCO3)nc2ccccc2c1=O	0.54	-13	4	-8	0.13	-16
S=c1[nH]c(-c2ccc(Cl)cc2)cs1	55*	-3	-12	-8	17*	65*
COc1cc(CNCc2ccncc2)cc(Br)c1OCc1ccccc1F	/	-9	83*	5	-0.91	8
FC(F)(F)c1cnc(Sc2nc3nccc(-c4ccc(Cl)cc4)n3n2)c(Cl)c1	-0.29	-11	5	-8	/	96*
O=C1OCC=C1NNC(=O)c1cccnc1	-0.12	+	-5	-7	0.83	-17
CCN(CC(=O)NC1CCS(=O)(=O)C1)S(=O)(=O)c1cccc(C(C)=O)c1 (centres undefined)	0.55	43*	0	1	-1.2	7
CCc1ccc(C(C(=O)NCc2ccc(OC)cc2)N(CCOC)C(=O)Cc2cccs2)cc1 (centres undefined)	-3.5	-2	3	-11	/	-1
O=C(COC(=O)c1cc(-c2ccccn2)nc2ccccc12)Nc1ncc(C(F)(F)F)cc1Cl	0.15	-24	0	6	/	/
COc1ccc2cc3cc(C(=O)NCCN4CCc5ccccc5C4)sc3nc2c1	-0.33	-5	-14	3	-0.76	58*
Cc1ccc(N2C(=S)N=C(Nc3ccccc3C)C23CCOC(C)(C)C3)cc1 (centres undefined)	24*	-13	6	-7	/	3
CC(C)(C)NC(=O)C(c1ccco1)N(C(=O)Cn1nnc(-c2ccc(F)cc2)n1)c1ccccc1F (centres undefined)	1	-5	39	-1	/	63*
O=C(c1ccc(C(=O)N2CCCc3ccccc32)s1)N1CCCc2ccccc21	/	-4	5	-1	/	97*
CCOc1cc(C=O)cc(Cl)c1OCC(N)=O	-0.29	-9	-3	-5	1	-2

Compound activity from PubChem.
